Test results from ChEMBL document CHEMBL1155308, “Metallo-beta-lactamase inhibitory activity of phthalic acid derivatives” (Bioorg Med Chem Lett, 2009).
pIC50: −log10 of the molar value.

Experiment: Inhibition of carbapenems-resistant Pseudomonas aeruginosa MSC15369 metallo-beta-lactamase IMP-1 expressed in Escherichia coli after 20 mins by spectrophotometry
Method in brief: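 IMP-1 purified from cell extracts by Ni-NTA; 1.0 nM enzyme in 50 mM HEPES pH 7.5 with 100 µM ZnSO4 and 20 µg/ml BSA, preincubated with inhibitor 20 min at room temperature; nitrocefin substrate, initial velocity read at 490 nm; IC50 determined.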

SMILES	pIC50
O=C(O)c1cccc(-c2cccc(C(=O)O)c2C(=O)O)c1	4.75
O=C(O)c1cccc(-c2ccccc2)c1C(=O)O	6.01
Cc1ccc(C(=O)O)c(C(=O)O)c1	< 3.52
O=C(O)c1ccc(-c2cccc(C(=O)O)c2C(=O)O)cc1	5.65
O=C(O)c1cccc(-c2ccccc2O)c1C(=O)O	5.61
CC(C)(C)c1ccc(C(=O)O)c(C(=O)O)c1	< 3.52
O=C(O)c1ccccc1-c1cccc(C(=O)O)c1C(=O)O	3.68
O=C(O)c1cccc(CCCO)c1C(=O)O	4.88
Cc1cccc(C(=O)O)c1C(=O)O	3.80
O=C(O)c1cccc(-c2cccc(O)c2)c1C(=O)O	5.76
O=C(O)c1ccccc1C(=O)O [PHTHALIC ACID]	< 4.00
CCCCc1ccc(C(=O)O)c(C(=O)O)c1	3.61
O=C(O)c1ccc(-c2ccccc2)cc1C(=O)O	< 3.52
O=C(O)c1cccc(-c2ccc(O)cc2)c1C(=O)O	5.81
CCCCc1ccc(C(=O)O)c(C(=O)O)c1C	4.80
